From PubChem
LMPTP block – LMPTP phosphatase inhibitors, primary screen, biochemical, fluorescence intensity, uHTS | Low molecular weight phosphotyrosine protein phosphatase (Homo sapiens), P24666 | recombinant LMPTP-A, OMFP fluorogenic substrate | inhibition, % at 20 µM | 360,000 compounds, 0.22% hits;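 active = compounds that cut the enzyme signal by at least half of the control window in the single-dose screen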
Target sequence (P24666 whole entry, looked up): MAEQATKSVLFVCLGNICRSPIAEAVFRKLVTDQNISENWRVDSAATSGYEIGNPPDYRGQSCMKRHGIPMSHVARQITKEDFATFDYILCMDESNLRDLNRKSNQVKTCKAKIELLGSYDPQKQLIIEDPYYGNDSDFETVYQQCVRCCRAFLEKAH
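Assay system: LMPTP-A, protein tyrosine phosphatase of low molecular weight / Medium: pH 6.0 Bis-Tris buffer with DTT and Triton X-100 / Schedule: 50 min enzyme reaction at room temperature, protected from light / Measured by: endpoint fluorescence intensity from OMFP dephosphorylation / Read-out basis: % inhibition relative to no-enzyme and uninhibited control wells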
Scp-1 inhibitor – Scp-1 phosphatase inhibitors, primary screen, biochemical, colorimetric, uHTS | Carboxy-terminal domain RNA polymerase II polypeptide A small phosphatase 1 (Homo … | Recombinant Scp1, phosphopeptide, malachite green phosphate absorbance | inhibition, % at 20 µM | 340,000 compounds, 0.88% hits | AID 493091, 2011;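 active = inhibition above about 50% at 20 µM, limit read from the data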
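Incubation: 45 min enzyme reaction at room temperature / System: truncated SCP-1 phosphatase (76-261aa) / Reagent: Phospho 17-mer peptide substrate / Buffer or medium: Acidic Tris acetate buffer with magnesium and detergent / Signal: absorbance at 630 nm / Doses: one concentration, 20 µM, with 1.0% DMSO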
CSN inh – inhibitors of CSN-mediated cullin deneddylation, primary screen, biochemical, fluorescence polarization, uHTS. COP9 signalosome complex subunit 5 (Homo sapiens), Q92905. Purified CSN, SCF-Nedd8-OG deneddylation. inhibition, % at 12.5 µM. 360,000 compounds, 0.38% hits. AID 651999, 2013;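 active = pattern-corrected inhibition above about 35%, with an unprinted fluorescence ratio check between 0.5 and 1.5, limit read from the data, passing the limit was not always enough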
Target sequence (Q92905 whole entry, looked up, one chain of several): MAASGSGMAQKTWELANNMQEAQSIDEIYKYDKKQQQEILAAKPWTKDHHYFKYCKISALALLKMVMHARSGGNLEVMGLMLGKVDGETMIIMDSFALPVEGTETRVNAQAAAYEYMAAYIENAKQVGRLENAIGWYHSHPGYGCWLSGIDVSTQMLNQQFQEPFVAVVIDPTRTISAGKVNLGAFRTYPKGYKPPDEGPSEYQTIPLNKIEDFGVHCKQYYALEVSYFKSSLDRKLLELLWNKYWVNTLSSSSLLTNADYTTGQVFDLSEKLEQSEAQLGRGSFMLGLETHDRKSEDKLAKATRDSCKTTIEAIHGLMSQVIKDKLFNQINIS
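Test system: Human Csn5 produced in HEK293T cells | Compound: 12.5 µM single point | Times: 90 min, room temperature | Signal: Fluorescence polarization readout | Read-out basis: % inhibition of substrate cleavage by Csn5 | Controls: no-enzyme wells high, enzyme-with-substrate wells low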
SUMO1-SIM PPI – modulators of SUMO1 protein-protein interactions, primary screen, biochemical, uHTS. Small ubiquitin-related modifier 1 (Homo sapiens), P63165. SUMO1 binding to a labelled peptide, TR-FRET, 1 h. inhibition, % at 20 µM. 360,000 compounds, 0.33% hits; in the data active = inhibition above about 37%
Target sequence (P63165 whole entry, looked up): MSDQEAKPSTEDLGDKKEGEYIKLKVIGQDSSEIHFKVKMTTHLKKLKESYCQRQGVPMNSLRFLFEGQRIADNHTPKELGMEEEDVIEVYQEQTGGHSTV
DNMT1 inh – human DNMT1 methyltransferase inhibitors, primary screen, biochemical, molecular beacon, fluorescence, HinP1I cleavage, uHTS | DNA (cytosine-5)-methyltransferase 1 (Homo sapiens), P26358 | 360,000 compounds, 0.83% hits | AID 588458, 2011 | inhibition (reported as % activation of signal), % at 10 µM; in the data active = inhibition above about 50%
STEP block – STEP phosphatase inhibitors, primary screen, biochemical, fluorescence intensity, uHTS; recombinant STEP, OMFP fluorogenic substrate; inhibition, % at 20 µM; 360,000 compounds, 0.25% hits;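 active = inhibition at 20 µM, scaled per plate between control wells, above about 37%, limit read from the data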
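System: STEP (striatal-enriched tyrosine phosphatase) enzyme, cell-free; medium: Bis-Tris pH 6.0 buffer with DTT, detergent; dosing: 20 µM, 1% DMSO; times: reaction 20 min, ambient temperature; detection: fluorescence, 480/540 nm; read-out basis: normalized % inhibition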
Beacon interf DR – spectral interference with molecular beacon fluorescence, dose response, artefact control for DNMT1 inhibitor project, biochemical, fluorescent molecular beacon; shares compounds with DNMT1 inh; spectral interference counter-screen; IC50, µM; 200 tested, under 10 active; call rule not given here
DNMT1 inh conf – DNMT1 methyltransferase inhibitor retest, confirmation, biochemical, molecular beacon, fluorescence, single concentration | shares compounds with DNMT1 inh | DNMT1 molecular beacon HinP1I cleavage | inhibition, % at 10 µM | 2,300 compounds, 8% hits;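 active = average inhibition of at least 30% in the single-concentration confirmation test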
DNMT1 interf – shows spectral interference in the DNMT1 beacon assay; shares compounds with DNMT1 inh; DNMT1 molecular beacon spectral interference counterscreen, fluorescence 485/520; activation (fluorescence interference), % at 10 µM; 2,300 compounds, 1% hits;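 active = activation of at least 30% at 10 µM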;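 note: DNMT1 catalytic domain with a HinP1I cleavage step and a FAM/dabcyl DNA beacon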
A number is an active result; – = inactive; · = not tested or not shown; + = active, no number. The list is not random: actives were taken first. Their share in the collection is about 1.9%.

SMILES	LMPTP block	Scp-1 inhibitor	CSN inh	SUMO1-SIM PPI	DNMT1 inh	STEP block	DNMT1 inh conf	DNMT1 interf	others
Cc1ccc(Nc2nc(=O)c3cc([N+](=O)[O-])ccc3s2)cc1	–	–	–	–	59	–	–	–
O=C(CCc1nc2ccccc2c(=O)[nH]1)Nc1nnc(SCc2ccccc2F)s1	–	–	–	–	77.1	–	–	–
CC(CNC(=O)c1ccccc1[N+](=O)[O-])NC(=O)c1ccccc1[N+](=O)[O-] (stereo not drawn)	–	–	–	–	–	–	·	·
O=S(=O)(c1ccc2c(c1)CCC2)N1CCNCC1	–	–	–	–	–	–	·	·
CCN(CC)S(=O)(=O)c1cc(NS(=O)(=O)c2ccccc2)ccc1C	–	–	–	–	75	–	–	–
COc1ccccc1N1CCN(S(=O)(=O)CCNC(=O)C2CCCC2)CC1	–	–	–	–	–	–	·	·
Cc1ccc(C)c(COc2coc(CN3CCN(C(=O)c4ccco4)CC3)cc2=O)c1	–	–	–	–	–	–	·	·
CCn1c(SCC(=O)N2CCc3ccccc32)nnc1-c1c[nH]c2ccccc12	–	–	–	–	–	–	·	·
CSC1=NSC2=NC(=O)/C(=C/c3coc4ccc(O)cc4c3=O)C(=N)N12	–	–	–	42	82	–	–	–
Cc1ccc(S(=O)(=O)N2CCC(C(=O)OCC(=O)N(C)CC(=O)Nc3ccc(F)cc3)CC2)cc1C	–	–	–	–	–	–	·	·
CCN(CC)c1ccc2cc(-c3nnc(-c4ccncc4)o3)c(=O)oc2c1	–	–	–	–	136	–	88	61
COc1ccc(C(=O)OCC(=O)Nc2ncc([N+](=O)[O-])s2)cc1OC	–	51.1	–	–	99.4	–	86.4	–	Beacon interf DR=–
CC(C)OCCCNC(=O)c1c(N)n(/N=C/c2cccs2)c2nc3ccccc3nc12	–	–	41	–	60	–	–	–
CC(C)CC(=O)Nc1ccc(C(=O)COC(=O)CN2C(=O)NC3(CCCCC3C)C2=O)cc1 (stereo not drawn)	–	–	–	–	–	–	·	·
COc1ccc(-c2nnc3sc(-c4ccco4)nn23)cc1OC	–	–	–	–	–	–	·	·
C=CCc1ccccc1OCC(=O)NNC(=S)NCc1ccccc1	–	–	–	–	–	–	·	·
CCC(=O)N1CCN(c2nc3ccc(Br)cc3s2)CC1	–	–	–	–	–	–	·	·
Nn1c(CSc2nc3ccccc3o2)nnc1CSc1nc2ccccc2o1	–	–	–	–	–	–	·	·
CCCCN(C(=O)CN1CC(C)OC(C)C1)c1c(N)n(CC(C)C)c(=O)[nH]c1=O (stereo not drawn)	–	–	–	–	–	–	·	·
Cc1ccc(/C=C2/C(=O)c3ccc(C(=O)O)cc3C2=O)o1	–	–	–	–	74	–	–	–
O=C(Nc1ccc(N2CCCC2)cc1)c1cccc(-c2cc3ccccc3oc2=O)c1	–	–	–	–	76	–	–	–
O=C1c2ccccc2-c2onc3ccc(N4CCCC4)c1c23	–	–	–	–	–	–	·	·
Cc1ccc(NC2CCCCC2NS(=O)(=O)c2ccc(Cl)cc2)cc1 (stereo not drawn)	–	–	–	–	–	–	·	·
CC(=O)Nc1ccc(OCc2cn(CC(=O)c3ccc(O)cc3)nn2)cc1	–	·	–	–	57	–	–	–
N#CC(C#N)=C1C=C2C=C(N3CCCCC3)CCC2CC1 (stereo not drawn)	·	–	·	·	·	·	·	·
SMILES	LMPTP block	Scp-1 inhibitor	CSN inh	SUMO1-SIM PPI	DNMT1 inh	STEP block	DNMT1 inh conf	DNMT1 interf	others
CC1(C)CCCN(C(=O)c2coc(=O)c(Br)c2)C1	54	96	–	–	87	97	103	–	Beacon interf DR=–
CCc1ccccc1NC(=O)CSc1ccsc1[N+](=O)[O-]	–	–	–	–	53	–	–	–
O=C1[C@@H]2[C@@H]3C[C@@H]([C@H]4ON=C(c5ccc(OCc6ccccc6)cc5)[C@@H]34)[C@@H]2C(=O)N1c1ccc2c(c1)OCO2	–	–	–	–	–	–	·	·
Cc1ccccc1NC(=O)c1cc(-c2ccco2)nc2ccccc12	–	84.1	–	–	–	–	–	–
O=c1c2c(nc3nc(Cc4ccccc4)[nH]n13)CCC2	–	–	–	–	60.5	–	–	–
O=C(Nc1ccc2oc(=O)ccc2c1)c1ccc(-c2cccc(Cl)c2)o1	–	–	–	–	91	–	–	–
O=C(Nc1ccc(-c2cn3ccccc3n2)cc1)c1ccc(Cl)cc1	–	–	–	–	53	–	–	–
COc1ccc([C@H]2[C@H](C(=O)C(C)(C)C)N3N=Cc4ccccc4C3[C@]23N=C(c2ccccc2)OC3=O)cc1 (stereo partly drawn)	–	–	–	–	–	–	·	·
O=C(c1cc(=O)c2ccccc2o1)N1CCCc2ccccc21	–	–	–	–	84	–	–	–
O=[N+]([O-])c1ccc2c([N+](=O)[O-])ccc3c2c1CC3	–	·	–	–	73	–	–	–
CCN(CC)CCn1c2ccccc2c2cnc(N)c(C#N)c21	–	–	–	–	61	–	38	–	Beacon interf DR=–
